# Tested on: FLAG-tagged, full-length WT BCL-2
# Assay: Streptavidin pull-down from HEK 293T lysate, FLAG-BCL-2 WT, anti-FLAG western
# Type: binding, human
# Details: biotinylated BAD SAHB 4.2 1 μM, 300 μg lysate, overnight 4 °C
# Outline: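 HEK 293T cells (DMEM, 10% FBS, penicillin/streptomycin, 2 mM glutamine; mycoplasma-free) were transfected at 70% confluence with 3 μg of plasmid encoding N-FLAG full-length BCL-2 (aa 1–239) and lysed after 24 h in CHAPS buffer. Lysate (300 μg) took 1 μM biotinylated test peptide ± competitor (0.1, 1.0, 10 μM), overnight, 4 °C. Streptavidin agarose capture followed (2 h, room temperature), then PBS and 1% NP-40 washes, LDS elution and anti-FLAG western; three independent repeats.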
smiles,measurement,setting,value
CC1(C)CCC(CN2CCN(c3ccc(C(=O)NS(=O)(=O)c4ccc(NCC5CCOCC5)c([N+](=O)[O-])c4)c(Oc4cnc5[nH]ccc5c4)c3)CC2)=C(c2ccc(Cl)cc2)C1 [venetoclax],displacement of biotin-BAD SAHB 4.2 from FLAG-BCL-2 WT,venetoclax 1 μM,near complete dissociation
same,displacement of biotin-BAD SAHB 4.2 from FLAG-BCL-2 WT,venetoclax 10 μM,complete dissociation

# Reference: publication PMC12480952 (Nature Communications, 2025)
